Assay results published in ChEMBL document CHEMBL1134664, “Influence of polyamine architecture on the transport and topoisomerase II inhibitory properties of polyamine DNA-intercalator conjugates” (J Med Chem, 2001).

Experiments:
L1210 [1] = assay: Cytotoxicity against murine leukemia (L1210) cells was determined at 47h; assay type: functional, cell-based; conditions: Mus musculus, L1210, 47 h
Summary of the method: (§1)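 L1210 murine leukemia cells in early to mid log phase (under 5% trypan blue positive before the start) were grown at 37 °C in 5% CO2 in 96-well plates with increasing drug concentrations for the stated time. A methotrexate positive control was included in every trial. Viability was read by colorimetric NAD(P)H-dependent formazan production, and the IC50 was taken from this.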

L1210 [2] = assay: Cytotoxicity against murine leukemia (L1210) cells was determined at 94h; assay type: functional, cell-based; conditions: Mus musculus, L1210, 94 h; summary of the method: as §1

Row | Structure (SMILES) | IC50 (L1210 [1]) | IC50 (L1210 [2])
1 | NCCCCN(CCCN)CCCCNc1c2ccccc2nc2ccccc12 | 75 µM | 55 µM
2 | NCCCCN(CCCN)CCCCCNc1c2ccccc2nc2ccccc12 | > 100 µM | > 100 µM
3 | CCCCNc1c2ccccc2nc2ccccc12 | 2 µM | 2 µM
4 | NCCCCN(CCCN)CCCCCNCc1c2ccccc2cc2ccccc12 | 7 µM | 5 µM
5 | NCCCN(CCCCCNc1c2ccccc2nc2ccccc12)CCCCN(CCCN)CCCCCNc1c2ccccc2nc2ccccc12 | 17 µM | 23 µM
6 | NCCCN(CCCCCNCc1c2ccccc2cc2ccccc12)CCCCN(CCCN)CCCCCNCc1c2ccccc2cc2ccccc12 | 18 µM | 25 µM
7 | NCCCCN(CCCN)CCCCNCc1c2ccccc2cc2ccccc12 | 13 µM | 6 µM
8 | NCCCN(CCCCNCc1c2ccccc2cc2ccccc12)CCCCN(CCCN)CCCCNCc1c2ccccc2cc2ccccc12 | 44 µM | 61 µM
9 | NCCCNCCCCN(CCCN)CCCCNc1ccnc2cc(Cl)ccc12 | > 100 µM | > 100 µM
10 | NCCCN(CCCCNc1c2ccccc2nc2ccccc12)CCCCN(CCCN)CCCCNc1c2ccccc2nc2ccccc12 | 40 µM | 74 µM
11 | NCCCNCCCCN(CCCN)CCCCNc1c2ccccc2nc2ccccc12 | 23 µM | 17 µM
